Results taken from ChEMBL document CHEMBL1142708, “Synthesis, characterization, and comparative in vitro cytotoxicity studies of platinum(II), palladium(II), and gold(III) methylsarcosinedithiocarbamate complexes” (J Med Chem, 2005).

What was measured:
HeLa = experiment: Concentration of the compound required to inhibit cell growth by 50% towards human HeLa tumor cell lines by the trypan blue dye exclusion test after 72 h; type: functional, cell-based
In short: (§1)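 Cells were seeded in IMDM with 10% heat-inactivated FCS, penicillin/streptomycin and L-glutamine at 37 °C under 5% CO2, at 5.0 × 10^4 cells·mL-1 for HeLa and 2.0 × 10^5 cells·mL-1 for HL60. Compounds were taken from DMSO stocks into IMDM (final DMSO 0.1%). After 72 h, cells were stained for 2 min with 0.25% trypan blue plus 5% FCS, and viable cells were counted by phase-contrast microscopy. IC50 was taken as 50% growth inhibition versus control.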

HL-60 = experiment: Concentration of the compound required to inhibit cell growth by 50% towards human HL60 tumor cell lines by the trypan blue dye exclusion test after 72 h; type: functional, cell-based; in short: as §1

| Substance | IC50 (HeLa) | IC50 (HL-60) |
| --- | --- | --- |
| CISPLATIN | 1.2 µM | 1.7 µM |
| [Au(MSDT)Br2] | 1.8 µM | 0.8 µM |
| [Au(MSDT)Cl2] | 1.7 µM | 0.9 µM |
| [Pd(MSDT)Br]n | 5 µM | 3.7 µM |
| [Pd(MSDT)Cl]n | 6 µM | 3.8 µM |
| [Pd(MSDTM)Br2] | > 15 µM | > 15 µM |
| [Pt(MSDT)Br]n | > 15 µM | > 15 µM |
| [Pt(MSDT)Cl]n | > 15 µM | > 15 µM |
| [Pt(MSDTM)Br2] | > 15 µM | > 15 µM |
